Experimental data as given in ChEMBL document CHEMBL5352489, “Development of potent and selective degraders of PI5P4Kγ” (Eur J Med Chem, 2023).
Active and inactive are the calls of the source.

Legend:
[1] = molecular target: T1, Phosphatidylinositol 5-phosphate 4-kinase type-2 beta (Homo sapiens) (UniProt P78356); experiment: Binding affinity to full length wild type human PI5P4Kbeta by KINOMEscan KdELECT assay
T1 sequence (whole entry): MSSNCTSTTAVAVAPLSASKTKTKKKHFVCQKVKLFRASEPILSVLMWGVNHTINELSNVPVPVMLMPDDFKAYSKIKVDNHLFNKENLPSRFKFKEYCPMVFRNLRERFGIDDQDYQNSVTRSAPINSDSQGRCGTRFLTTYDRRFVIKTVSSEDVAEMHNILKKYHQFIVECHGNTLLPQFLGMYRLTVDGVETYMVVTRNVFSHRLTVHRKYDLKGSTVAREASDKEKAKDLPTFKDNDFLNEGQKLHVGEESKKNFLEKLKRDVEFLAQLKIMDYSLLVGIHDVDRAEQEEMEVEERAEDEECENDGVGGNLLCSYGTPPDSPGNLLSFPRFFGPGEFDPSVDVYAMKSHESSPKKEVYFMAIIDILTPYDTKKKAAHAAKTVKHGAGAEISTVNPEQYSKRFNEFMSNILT

[2] = molecular target: T1, Phosphatidylinositol 5-phosphate 4-kinase type-2 beta (Homo sapiens); experiment: Induction of PI5P4Kbeta degradation in human MOLT-4 cells at 1 to 10 uM incubated for 6 hrs by Immunoblot analysis; assay type: cell-based; settings: dose 1-10 µM
How it was run: (§1)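 MOLT-4 cells were grown in RPMI-1640 with L-glutamine, 10% FBS and 1% penicillin/streptomycin, then exposed to compound for 6 h. Cells were lysed in RIPA buffer (pH 8.0) with protease and phosphatase inhibitors, and protein was measured by BCA. Equal protein was run on 4–12% gels and blotted to PVDF. Membranes were probed with PI5P4Kα or PI5P4Kβ antibody at 4 °C overnight, then with IRDye secondary for 1 h at RT, and imaged on an Odyssey.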

[3] = molecular target: T2, Phosphatidylinositol 5-phosphate 4-kinase type-2 alpha (Homo sapiens) (UniProt P48426); experiment: Induction of PI5P4Kalpha degradation in human MOLT-4 cells at 1 to 10 uM incubated for 6 hrs by Immunoblot analysis; assay type: cell-based; settings: dose 1-10 µM; how it was run: as §1
T2 sequence (whole entry): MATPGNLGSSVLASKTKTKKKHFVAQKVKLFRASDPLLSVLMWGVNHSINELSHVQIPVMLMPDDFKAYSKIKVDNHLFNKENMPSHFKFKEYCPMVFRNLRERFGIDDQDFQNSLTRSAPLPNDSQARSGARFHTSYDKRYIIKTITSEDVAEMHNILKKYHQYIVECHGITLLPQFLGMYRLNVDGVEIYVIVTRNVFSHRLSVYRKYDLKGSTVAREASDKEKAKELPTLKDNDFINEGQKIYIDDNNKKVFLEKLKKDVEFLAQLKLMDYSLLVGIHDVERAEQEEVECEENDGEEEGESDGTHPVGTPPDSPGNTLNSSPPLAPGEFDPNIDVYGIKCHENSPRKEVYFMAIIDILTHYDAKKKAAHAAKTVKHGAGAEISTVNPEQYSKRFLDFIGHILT

[4] = molecular target: T2, Phosphatidylinositol 5-phosphate 4-kinase type-2 alpha (Homo sapiens); experiment: Binding affinity to full length recombinant human PI5P4Kalpha incubated for 30 mins in presence of ATP by HTRF assay

Measured: Activity

CC(=O)N[C@H](C(=O)N1C[C@H](O)C[C@H]1C(=O)N[C@@H](C)c1ccc(-c2scnc2C)cc1OCCCCCNC(=O)c1ccc(C(=O)Nc2cccc(Nc3cc(-c4c[nH]c5ccccc45)ncn3)c2)cc1)C(C)(C)C
inactive: all assays above

Cc1ncsc1-c1ccc([C@H](C)NC(=O)[C@@H]2C[C@@H](O)CN2C(=O)C(NC(=O)CCCCCCC(=O)Nc2ccc(C(=O)Nc3cccc(Nc4cc(-c5c[nH]c6ccccc56)ncn4)c3)cc2)C(C)(C)C)cc1 (single isomer, unassigned)
inactive: all assays above

Cc1ncsc1-c1ccc([C@H](C)NC(=O)[C@@H]2C[C@@H](O)CN2C(=O)[C@@H](NC(=O)CCC(=O)Nc2ccc(C(=O)Nc3cccc(Nc4cc(-c5c[nH]c6ccccc56)ncn4)c3)cc2)C(C)(C)C)cc1
inactive: all assays above

Cc1ncsc1-c1ccc([C@H](C)NC(=O)[C@@H]2C[C@@H](O)CN2C(=O)[C@@H](NC(=O)CCCCC(=O)Nc2ccc(C(=O)Nc3cccc(Nc4cc(-c5c[nH]c6ccccc56)ncn4)c3)cc2)C(C)(C)C)cc1
inactive: all assays above

Cc1ncsc1-c1ccc([C@H](C)NC(=O)[C@@H]2C[C@@H](O)CN2C(=O)[C@@H](NC(=O)CCCCCCCCC(=O)Nc2ccc(C(=O)Nc3cccc(Nc4cc(-c5c[nH]c6ccccc56)ncn4)c3)cc2)C(C)(C)C)cc1
inactive: all assays above
